# Assay results published in ChEMBL document CHEMBL3351820, “Development of novel membrane active lipidated peptidomimetics active against drug resistant clinical isolates” (Bioorg Med Chem, 2014).
# Tests used:
# [1] = system: Aspergillus fumigatus; assay: Antifungal activity against fluconazole-resistant Aspergillus fumigatus IGMC/LM1/0336 after 24 hrs by M27-A method; format: functional; conditions: IGMC/LM1/0336, 24 h
# In short: (§1)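 Fungi at 2.5×10^3 cfu/mL in RPMI 1640 (L-glutamine, no glucose or NaHCO3, pH 7.0 with 0.165 M MOPS). Mixed 1:1 with serial 2-fold dilutions in water, incubated at 37 °C with shaking, 24 h for A. fumigatus and 48–72 h for C. albicans. Growth read by absorbance at 600 nm. MIC taken as the lowest concentration with no growth.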
# [2] = system: Aspergillus niger; assay: Antifungal activity against Aspergillus niger ATCC 64028 after 24 hrs by M27-A method; format: functional; conditions: ATCC 64028, 24 h
# In short: (§2)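 Fungi at 2.5×10^3 cfu/mL in RPMI 1640 (L-glutamine, no glucose or NaHCO3, buffered pH 7.0 with 0.165 M MOPS), mixed 1:1 with serial 2-fold aqueous dilutions. Incubated at 37 °C with shaking, 24 h for Aspergillus, 48-72 h for Candida and Cryptococcus; A600 read. MIC taken as lowest concentration with no growth.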
# [3] = system: Escherichia coli; assay: Antibacterial activity against Escherichia coli MTCC 0723 after 18 hrs by micro dilution broth assay; format: functional; conditions: MTCC 0723, 18 h
# In short: (§3)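 Broth microdilution (modified CLSI): mid-log inoculum at 10^5 CFU/mL in Mueller-Hinton broth; serial 2-fold dilutions of sample in 0.001% acetic acid with 0.2% BSA added. Incubated overnight at 37 °C with agitation; A600 read at 18 h. Drug-free culture and uninoculated broth as controls; triplicate.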
# [4] = system: Escherichia coli; assay: Antibacterial activity against imipenem-resistant Escherichia coli PGI/ DML02292 clinical isolate after 18 hrs by micro dilution broth assay; format: functional; conditions: PGI/ DML02292, 18 h
# [5] = system: Pseudomonas aeruginosa; assay: Antibacterial activity against Pseudomonas aeruginosa MTCC 2295 after 18 hrs by micro dilution broth assay; format: functional; conditions: MTCC 2295, 18 h; in short: as §3
# [6] = system: Staphylococcus aureus; assay: Antibacterial activity against Staphylococcus aureus MTCC 3160 after 18 hrs by micro dilution broth assay; format: functional; conditions: MTCC 3160, 18 h; in short: as §3
# [7] = system: Staphylococcus aureus; assay: Antibacterial activity against methicillin-resistant Staphylococcus aureus PGI/ DML03149 clinical isolate after 18 hrs by micro dilution broth assay; format: functional; conditions: PGI/ DML03149, 18 h
# [8] = system: Bacillus subtilis; assay: Antibacterial activity against Bacillus subtilis MTCC 2763 after 18 hrs by micro dilution broth assay; format: functional; conditions: MTCC 2763, 18 h; in short: as §3
# [9] = Hemolytic activity in human RBCs; format: ADME, cell-based, Erythrocyte; conditions: red blood cells (RBCs)
# In short: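 Washed fresh human erythrocytes, 4% (v/v) in PBS (35 mM phosphate, 150 mM NaCl, pH 7.2), mixed 1:1 with 2-fold dilutions in PBS. Incubated 1 h at 37 °C without agitation, then centrifuged at 1000 g for 5 min. Supernatant hemoglobin read at 440 nm; % hemolysis = 100(A−A0)/(At−A0).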
# [10] = Therapeutic index, ratio of HC50 for human RBCs to MIC for Escherichia coli MTCC 0723; conditions: red blood cells (RBCs), read-out: TI
# [11] = Therapeutic index, ratio of HC50 for human RBCs to MIC for Staphylococcus aureus MTCC 3160; conditions: red blood cells (RBCs), read-out: TI
# [12] = system: Candida albicans; assay: Antifungal activity against Candida albicans ATCC 24433 after 48 to 72 hrs by M27-A method; format: functional; in short: as §2
# [13] = system: Candida albicans; assay: Antifungal activity against fluconazole-resistant Candida albicans PGI/ DML0109 clinical isolate after 48 to 72 hrs by M27-A method; format: functional; in short: as §1
# [14] = system: Cryptococcus neoformans; assay: Antifungal activity against Cryptococcus neoformans ATCC 2344 after 48 to 72 hrs by M27-A method; format: functional; in short: as §2
# [15] = system: Aspergillus fumigatus; assay: Antifungal activity against Aspergillus fumigatus ATCC 42203 after 24 hrs by M27-A method; format: functional; conditions: ATCC 42203, 24 h; in short: as §2
Structure (SMILES),MIC [1] [µg/mL],MIC [2] [µg/mL],MIC [3] [µg/mL],MIC [4] [µg/mL],MIC [5] [µg/mL],MIC [6] [µg/mL],MIC [7] [µg/mL],MIC [8] [µg/mL],HC50 [9] [µg/mL],selectivity ratio [10],selectivity ratio [11],MIC [12] [µg/mL],MIC [13] [µg/mL],MIC [14] [µg/mL],MIC [15] [µg/mL]
CCCCCCCCCCCC(=O)Nc1cccc(C(=O)NC(CCCN)C(=O)NC(CCCN)C(=O)NC(CCCN)C(N)=O)c1 (centres undefined),12.5,15,12.5,10.5,4.5,6.25,12,100,900,72,144,15.5,15,12.5,10
C[C@@H]1[C@H](O)[C@@H](C)/C=C/C=C/C=C/C=C/C=C/C=C/C=C/[C@H](O[C@@H]2O[C@H](C)[C@@H](O)[C@H](N)[C@@H]2O)C[C@@H]2O[C@](O)(C[C@@H](O)C[C@@H](O)[C@H](O)CC[C@@H](O)C[C@@H](O)CC(=O)O[C@H]1C)C[C@H](O)[C@H]2C(=O)O [AMPHOTERICIN B],0.9,0.5,–,–,–,–,–,–,–,–,–,0.5,0.7,0.3,0.3
CCCCCCCCCC(=O)Nc1cccc(C(=O)NC(CCCN)C(=O)NC(CCCN)C(=O)NC(CCCN)C(N)=O)c1 (centres undefined),30,50,62.5,70,50,31.2,50,125,> 1000,–,–,62.5,75,75,31.5
CCCCCCCCCCCCCC(=O)Nc1cccc(C(=O)NC(CCCN)C(=O)NC(CCCN)C(=O)NC(CCCN)C(N)=O)c1 (centres undefined),6.25,5,2.25,4,2.5,3.1,4.5,15.5,750,333,242,5.5,6.25,10,4.5
CCCCCCCCCCCCCCCCCC(=O)Nc1cccc(C(=O)NC(CCCN)C(=O)NC(CCCN)C(=O)NC(CCCN)C(N)=O)c1 (centres undefined),2.5,3.5,6.25,7.5,10,12.5,10.5,25,250,40,20,2.25,2,6.5,2
